The source of these data is ChEMBL document CHEMBL4196152, “Controlling Ca2+ Permeable α-Amino-3-hydroxy-5-methyl-4-isoxazolepropionic Acid (AMPA) Receptors with Photochromic Ion Channel Blockers” (J Med Chem, 2018).

What all share (format): cell-based
The target of test [1] is Glutamate receptor 1 (Rattus norvegicus) (UniProt P19490). Kind of test: Inhibition of rat GluA1 flip isoform expressed in Xenopus laevis oocytes assessed as inhibition of L-Glu-evoked currents at 100 nM under dark condition at -80 mV membrane potential by two electrode voltage-clamp assay. Put shortly: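 TEVC on stage V–VI Xenopus laevis oocytes injected with GluA1 cRNA (13–46 nL) and recorded 1–3 days later at −80 mV and 23 °C. Bath solution (mM): 115 NaCl, 2 KCl, 5 HEPES, 1.8 BaCl₂, pH 7.6. Antagonist was co-applied with 300 µM L-glutamate in a dark room. Current was normalized to agonist alone; mean ± SEM, n = 3–16 oocytes.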

Test [2] deals with T1, Glutamate NMDA receptor; Grin1/Grin2a (Rattus norvegicus) (UniProt P35439+Q00959). The test can be described thus: Inhibition of rat GluN1a/GluN2A expressed in Xenopus laevis oocytes assessed as inhibition of L-Glu and Gly-evoked currents at 100 nM under dark condition at -80 mV membrane potential by two electrode voltage-clamp assay. The gist of the method: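 Xenopus laevis oocytes (stage V–VI) were injected with GluN1 and GluN2A cRNA at a 1:10 ratio. Two-electrode voltage clamp was done 1–3 days post-injection at −80 mV and 23 °C in 115 NaCl/2 KCl/5 HEPES/1.8 BaCl₂ (mM), pH 7.6. Antagonist was co-applied with 100 µM L-glutamate plus 100 µM glycine in a dark room. Current was normalized to agonist-only; mean ± SEM, n = 3–16.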

Test [3] deals with T2, Glutamate NMDA receptor; Grin1/Grin2a (Rattus norvegicus, UniProt P35439+Q00959). Kind of test: Inhibition of rat GluN1a/GluN2A expressed in Xenopus laevis oocytes assessed as inhibition of L-Glu and Gly-evoked currents under dark condition at -80 mV membrane potential by two electrode voltage-clamp assay. The gist of the method:
(§1)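 Oocytes injected with a 1:10 GluN1:GluN2A cRNA ratio and clamped at −80 mV by TEVC, 23 °C. Bath: 115 NaCl, 2 KCl, 5 HEPES, 1.8 BaCl2 (mM), pH 7.6. Antagonist co-applied with 100 µM L-Glu plus 100 µM glycine; response normalized to agonist alone. Dark runs done in a dark room. IC50 fitted with a Hill equation to pooled data from 3–10 oocytes.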

For test [4], the target named is T2, Glutamate NMDA receptor; Grin1/Grin2a. Kind of test: Inhibition of rat GluN1a/GluN2A expressed in Xenopus laevis oocytes assessed as inhibition of L-Glu and Gly-evoked currents under illumination with blue light at 470 nanometer condition at -80 mV membrane potential by two electrode voltage-clamp assay. The gist of the method: as §1
Test [5] deals with T3, Glutamate receptor 1 (Rattus norvegicus, UniProt P19490). Kind of test: Inhibition of rat GluA1 flip isoform expressed in Xenopus laevis oocytes assessed as inhibition of L-Glu-evoked currents under dark condition at -80 mV membrane potential by two electrode voltage-clamp assay. The gist of the method: (§2)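 TEVC at −80 mV, 23 °C, on oocytes 1–3 days after cRNA injection. Bath: 115 NaCl, 2 KCl, 5 HEPES, 1.8 BaCl2 (mM), pH 7.6. Antagonist co-applied with 300 µM L-Glu; current normalized to agonist alone. Dark runs done in a dark room. IC50 from pooled data of 3–10 oocytes, fitted with a Hill equation. Single-concentration screens used 100 nM and 10 nM.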

The target of test [6] is T1, Glutamate NMDA receptor; Grin1/Grin2a (Rattus norvegicus). The test can be described thus: Inhibition of rat GluN1a/GluN2A expressed in Xenopus laevis oocytes assessed as inhibition of L-Glu and Gly-evoked currents at 100 nM under illumination with blue light at 470 nanometer condition at -80 mV membrane potential by two electrode voltage-clamp assay. The gist of the method:
as §1

Test [7] has as its target Glutamate receptor 1 (Rattus norvegicus) (UniProt P19490). The test can be described thus: Inhibition of rat GluA1 flip isoform expressed in Xenopus laevis oocytes assessed as inhibition of L-Glu-evoked currents at 100 nM under illumination with blue light at 470 nanometer at -80 mV membrane potential by two electrode voltage-clamp assay. The gist of the method:
as §2

The target of test [8] is T3, Glutamate receptor 1. The test can be described thus: Inhibition of rat GluA1 flip isoform expressed in Xenopus laevis oocytes assessed as inhibition of L-Glu-evoked currents under illumination with blue light at 470 nanometer at -80 mV membrane potential by two electrode voltage-clamp assay. The gist of the method: as §2
Test [9] has as its target T1, Glutamate NMDA receptor; Grin1/Grin2a (Rattus norvegicus). Kind of test: Ratio of IC50 for inhibition of rat GluN1a/GluN2A expressed in Xenopus laevis oocytes under illumination with blue light at 470 nanometer condition to IC50 for inhibition of rat GluN1a/GluN2A expressed in Xenopus laevis oocytes under dark condition. The gist of the method: as §1

Sequence of Glutamate receptor 1 (Rattus norvegicus) (P19490 whole entry, canonical isoform): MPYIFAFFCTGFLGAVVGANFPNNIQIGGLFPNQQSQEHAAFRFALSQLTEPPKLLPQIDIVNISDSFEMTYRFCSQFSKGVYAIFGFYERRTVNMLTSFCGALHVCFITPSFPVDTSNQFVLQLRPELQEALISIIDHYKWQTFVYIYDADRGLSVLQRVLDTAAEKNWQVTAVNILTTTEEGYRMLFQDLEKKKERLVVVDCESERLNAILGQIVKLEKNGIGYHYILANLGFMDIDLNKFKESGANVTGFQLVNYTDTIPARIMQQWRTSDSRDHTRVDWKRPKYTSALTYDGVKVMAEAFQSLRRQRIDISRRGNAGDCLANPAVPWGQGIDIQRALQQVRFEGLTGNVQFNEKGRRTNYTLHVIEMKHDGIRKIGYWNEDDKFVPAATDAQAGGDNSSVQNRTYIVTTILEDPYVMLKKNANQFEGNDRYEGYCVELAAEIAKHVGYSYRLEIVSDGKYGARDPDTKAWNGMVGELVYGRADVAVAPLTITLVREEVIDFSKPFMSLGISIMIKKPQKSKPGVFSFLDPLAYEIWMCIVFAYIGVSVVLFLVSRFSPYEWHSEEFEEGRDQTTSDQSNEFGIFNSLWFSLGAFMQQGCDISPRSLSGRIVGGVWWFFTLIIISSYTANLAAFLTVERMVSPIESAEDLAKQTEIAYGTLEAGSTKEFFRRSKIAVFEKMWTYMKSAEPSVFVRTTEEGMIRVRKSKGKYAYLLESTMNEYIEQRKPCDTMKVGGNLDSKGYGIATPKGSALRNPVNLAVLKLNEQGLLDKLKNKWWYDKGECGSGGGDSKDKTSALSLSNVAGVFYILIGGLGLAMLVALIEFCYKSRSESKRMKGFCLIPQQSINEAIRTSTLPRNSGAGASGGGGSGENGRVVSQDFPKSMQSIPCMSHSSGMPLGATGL
T3 sequence (P19490 whole entry, canonical isoform): as above

As to `CN(C)c1ccc(/N=N/c2ccc(C(=O)N[C@@H](CC(N)=O)C(=O)NCCCCNCCCCCCCCNC(=O)[C@@H](N)CCCNC(=N)N)cc2)cc1`, the inhibition in test [1] was more than 70%.

As for `CCN(CC)c1ccc(/N=N/c2ccc(C(=O)N[C@@H](CC(N)=O)C(=O)NCCCCCCCCCNCCCNC(=O)[C@@H](N)CCCNC(=N)N)cc2)cc1`, the inhibition in [1] was 20 to 50%.

In the case of `CCN(CC)c1ccc(/N=N/c2cccc(C(=O)N[C@@H](CC(N)=O)C(=O)NCCCCCCCCCNCCCNC(=O)[C@@H](N)CCCNC(=N)N)c2)cc1`, the inhibition in [1] was in the range of 20 to 50%.

As to `N=C(N)NCCC[C@H](N)C(=O)NCCCNCCCCCCCCCNC(=O)c1cccc(/N=N/c2ccccc2)c1`, the inhibition in [2] fell in the range of 70 to 80%.

With `N=C(N)NCCC[C@H](N)C(=O)NCCCCCCCCNCCCCNC(=O)[C@H](CC(N)=O)NC(=O)c1ccc(/N=N/c2ccccc2)cc1`, the inhibition in test [2] lay in the range of 70 to 80%.

Consider `CN(C)c1ccc(/N=N/c2ccc(C(=O)NCCCCCCCCCNCCCNC(=O)[C@@H](N)CCCNC(=N)N)cc2)cc1`, for which, in [1], the inhibition is 20 to 50%.

With `CCN(CC)c1ccc(/N=N/c2cccc(C(=O)N[C@@H](CC(N)=O)C(=O)NCCCCNCCCCCCCCNC(=O)[C@@H](N)CCCNC(=N)N)c2)cc1`, the inhibition in [1] was more than 70%.

For the compound `CCN(CC)c1ccc(/N=N/c2ccc(C(=O)NCCCCCCCCCNCCCNC(=O)[C@@H](N)CCCNC(=N)N)cc2)cc1`, the inhibition in test [1] is 20 to 50%.

For the compound `CCN(CC)c1ccc(/N=N/c2ccc(C(=O)N[C@@H](CC(N)=O)C(=O)NCCCCCCCCNCCCCNC(=O)[C@@H](N)CCCNC(=N)N)cc2)cc1`, the IC50 in test [3] is 1100 nM; in test [4], 1200 nM; at Glutamate receptor 1 [5] it was 8 nM; on Glutamate receptor 1 [8] it was 61 nM. Further, the inhibition in test [6] is less than 5%; in test [7], 20%; in test [1] it was 60%; in test [2] it was less than 5%. For the same compound, the Ratio IC50 in test [9] came out at 8.

With `CCN(CC)c1ccc(/N=N/c2cccc(C(=O)NCCCCCCCCCNCCCNC(=O)[C@@H](N)CCCNC(=N)N)c2)cc1`, the inhibition in test [1] lay within 20 to 50%.

Turning to `N=C(N)NCCC[C@H](N)C(=O)NCCCCCCCCNCCCCNC(=O)[C@H](CC(N)=O)NC(=O)c1cccc(/N=N/c2ccccc2)c1`, in [2], the inhibition was 70 to 80%.

For the compound `CN(C)c1ccc(/N=N/c2ccc(C(=O)N[C@@H](CC(N)=O)C(=O)NCCCCCCCCCNCCCNC(=O)[C@@H](N)CCCNC(=N)N)cc2)cc1`, the inhibition in [1] is 20 to 50%.

With `CN(C)c1ccc(/N=N/c2cccc(C(=O)N[C@@H](CC(N)=O)C(=O)NCCCCNCCCCCCCCNC(=O)[C@@H](N)CCCNC(=N)N)c2)cc1`, the inhibition in test [1] is more than 70%.

`CN(C)c1ccc(/N=N/c2cccc(C(=O)N[C@@H](CC(N)=O)C(=O)NCCCCCCCCCNCCCNC(=O)[C@@H](N)CCCNC(=N)N)c2)cc1`: the inhibition in test [1] fell in the range of 20 to 50%.

Consider `CN(C)c1ccc(/N=N/c2cccc(C(=O)NCCCCCCCCCNCCCNC(=O)[C@@H](N)CCCNC(=N)N)c2)cc1`, for which the inhibition in test [1] is 20 to 50%.
